{
  "source": "ChEMBL document CHEMBL4831482",
  "about": "(Eur J Med Chem, 2021)",
  "key": {"Cryptococcus neoformans [1]": {"system": "Cryptococcus neoformans", "test": "Potency index, ratio of Amphotericin B IC50 to test compound IC50 for antifungal activity against Cryptococcus neoformans ATCC 90113 assessed as inhibition of fungal growth by CLSI method", "assay_type": "functional"}, "Cryptococcus neoformans [2]": {"system": "Cryptococcus neoformans", "test": "Antifungal activity against Cryptococcus neoformans ATCC 90113 assessed as inhibition of fungal growth by CLSI method", "assay_type": "functional, organism-based"}, "Staphylococcus aureus": {"system": "Staphylococcus aureus", "test": "Antibacterial activity against methicillin-resistant Staphylococcus aureus ATCC 33591 assessed as inhibition of bacterial growth by CLSI method", "assay_type": "functional, organism-based"}, "Enterococcus": {"system": "Enterococcus", "test": "Antibacterial activity against vancomycin resistant Enterococcus ATCC MP-1 assessed as inhibition of bacterial growth by CLSI method", "assay_type": "functional, organism-based"}, "Escherichia coli": {"system": "Escherichia coli", "test": "Antibacterial activity against Escherichia coli ATCC 35218 assessed as inhibition of bacterial growth by CLSI method", "assay_type": "functional, organism-based"}, "Pseudomonas aeruginosa": {"system": "Pseudomonas aeruginosa", "test": "Antibacterial activity against Pseudomonas aeruginosa ATCC 27853 assessed as inhibition of bacterial growth by CLSI method", "assay_type": "functional, organism-based"}, "Candida albicans": {"system": "Candida albicans", "test": "Antifungal activity against Candida albicans ATCC 10231 assessed as inhibition of fungal growth by CLSI method", "assay_type": "functional, organism-based"}, "Aspergillus fumigatus": {"system": "Aspergillus fumigatus", "test": "Antifungal activity against Aspergillus fumigatus ATCC 1022 assessed as inhibition of fungal growth by CLSI method", "assay_type": "functional, organism-based"}, "Klebsiella pneumoniae": {"system": "Klebsiella pneumoniae", "test": "Antibacterial activity against Klebsiella pneumoniae ATCC BAA1705 assessed as inhibition of bacterial growth by CLSI method", "assay_type": "functional, organism-based"}, "Vero": {"system": "Vero", "test": "Cytotoxicity against African green monkey Vero cells assessed as reduction in cell viability incubated for 48 hrs by Neutral red assay", "assay_type": "cell-based", "conditions": "chlorocebus sabaeus", "in_short": "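VERO monkey kidney cells seeded at 25,000 cells/well and incubated 24 h to confluency. Peptide added, then a further 48 h incubation. Viability read by neutral red uptake.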"}, "Cryptococcus neoformans [3]": {"system": "Cryptococcus neoformans", "test": "Potency index, ratio of Amphotericin B MIC to test compound MIC for antifungal activity against Cryptococcus neoformans ATCC 90113 assessed as inhibition of fungal growth by CLSI method", "assay_type": "functional"}, "Lipid bilayer [4]": {"system": "Lipid bilayer", "test": "Binding affinity to bacterial membrane mimic EPYC/EPYG (7:3) small unilamellar vesicle assessed as Stern-Volmer quenching constant by tryptophan quenching analysis"}, "Lipid bilayer [5]": {"system": "Lipid bilayer", "test": "Binding affinity to mammalian membrane mimic EPYC/cholesterol (10:1) small unilamellar vesicle assessed as Stern-Volmer quenching constant by tryptophan quenching analysis"}, "[6]": {"test": "Aggregation property of the compound in PBS assessed as particle size at pH 7.4 measured after 4 hrs by dynamic light scattering analysis (reference value: 2073 nm)", "assay_type": "physicochemical", "conditions": "buffer, pH 7.4, 4 h"}, "[7]": {"test": "Aggregation property of the compound in PBS assessed as polydispersity index at pH 7.4 by dynamic light scattering analysis (reference value: 0.333)", "assay_type": "physicochemical", "conditions": "buffer"}, "Cell wall": {"system": "Cell wall", "test": "Disruption of Cell wall in Cryptococcus neoformans ATCC350 by HR-TEM analysis", "assay_type": "subcellular"}, "Cell membrane [8]": {"system": "Cell membrane", "test": "Disruption of Plasma membrane in Cryptococcus neoformans ATCC350 by HR-TEM analysis", "assay_type": "cell membranes"}, "Cryptococcus neoformans [9]": {"system": "Cryptococcus neoformans", "test": "Disruption of capsule in Cryptococcus neoformans ATCC350 by HR-TEM analysis"}, "Cell membrane [10]": {"system": "Cell membrane", "test": "Induction of membrane permeabilization in Cryptococcus neoformans ATCC350 assessed as increase in red fluorescence intensity at MIC measured after 1 hr by propidium iodide staining based confocal laser scanning microscopic analysis", "assay_type": "subcellular", "in_short": "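Cells centrifuged, resuspended in PBS pH 7.4 and stained with propidium iodide. Confocal imaging at >560 nm, with untreated cells as control.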"}, "Cell membrane [11]": {"system": "Cell membrane", "test": "Induction of membrane permeabilization and disruption in Cryptococcus neoformans ATCC350 assessed as increase in green fluorescence intensity using FITC-labeled compound at MIC measured after 1 hr by confocal laser scanning microscopic analysis", "assay_type": "subcellular"}, "Cryptococcus neoformans [12]": {"system": "Cryptococcus neoformans", "test": "Induction of DNA damage in Cryptococcus neoformans ATCC350 assessed as nuclear and chromatin fragmentation by measuring reduction in blue fluorescence intensity at MIC measured after 1 hr by DAPI staining based confocal laser scanning microscopic analysis", "assay_type": "functional, organism-based", "in_short": "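Cells centrifuged, resuspended in PBS and stained with DAPI (3.01 µM, 10 min). Confocal imaging at Ex/Em 350/470 nm, with untreated cells as control.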"}, "Cell membrane [13]": {"system": "Cell membrane", "test": "Induction of pore formation in Cryptococcus neoformans ATCC350 assessed as membrane permeabilization by measuring release of intracellular material at MIC by scanning electron microscopy", "assay_type": "subcellular"}, "[14]": {"test": "Aggregation property of the compound in PBS assessed as particle size at pH 7.4 measured after 4 hrs by dynamic light scattering analysis (reference value: 802 nm)", "assay_type": "physicochemical", "conditions": "buffer, pH 7.4, 4 h"}, "[15]": {"test": "Aggregation property of the compound in PBS assessed as polydispersity index at pH 7.4 by dynamic light scattering analysis (reference value: 0.383)", "assay_type": "physicochemical", "conditions": "buffer"}},
  "note": "Active and inactive are the calls of the source. The calls are words filed in the database; no cut-off is given here. Where a SMILES comes first, the peptide text is derived from it. The star is where a group is joined. Boc = CC(C)(C)OC(=O)*",
  "data": [
    {"smiles": "CCCCc1ccc(-c2nc(C[C@H](N)C(=O)N[C@@H](Cc3c[nH]c4ccccc34)C(=O)N[C@@H](CCCNC(=N)N)C(=O)OC)c[nH]2)cc1.Cl.Cl", "values": [
      {"measurement": "Ratio IC50", "setting": "Cryptococcus neoformans [1]", "value": 2},
      {"measurement": "IC50", "setting": "Cryptococcus neoformans [2]", "value": 0.37, "unit": "µg/mL"},
      {"measurement": "MIC", "setting": "Cryptococcus neoformans [2]", "value": 0.63, "unit": "µg/mL"},
      {"measurement": "IC50", "setting": "Staphylococcus aureus", "value": 8.74, "unit": "µg/mL"},
      {"measurement": "MIC", "setting": "Staphylococcus aureus", "value": 10, "unit": "µg/mL"},
      {"measurement": "IC50", "setting": "Enterococcus", "value": 15.4, "unit": "µg/mL"},
      {"measurement": "MIC", "setting": "Enterococcus", "value": 20, "unit": "µg/mL"},
      {"measurement": "IC50", "setting": "Escherichia coli", "value": 15.6, "unit": "µg/mL"},
      {"measurement": "MIC", "setting": "Escherichia coli", "value": "> 20", "unit": "µg/mL"},
      {"measurement": "IC50", "setting": "Pseudomonas aeruginosa", "value": "> 20", "unit": "µg/mL"},
      {"measurement": "Activity", "setting": "Candida albicans", "value": "inactive"},
      {"measurement": "Activity", "setting": "Aspergillus fumigatus", "value": "inactive"},
      {"measurement": "Activity", "setting": "Klebsiella pneumoniae", "value": "inactive"},
      {"measurement": "Activity", "setting": "Vero", "value": "> 10", "unit": "µg/mL"},
      {"measurement": "Ratio", "setting": "Cryptococcus neoformans [3]", "value": 2},
      {"measurement": "KSV", "setting": "Lipid bilayer [4]", "value": 6.68},
      {"measurement": "KSV", "setting": "Lipid bilayer [5]", "value": 146},
      {"measurement": "Activity", "setting": "[6]", "value": 2792, "unit": "nm"},
      {"measurement": "Activity", "setting": "[7]", "value": 0.584},
      {"measurement": "Activity", "setting": "Cell wall", "value": "Active"},
      {"measurement": "Activity", "setting": "Cell membrane [8]", "value": "Active"},
      {"measurement": "Activity", "setting": "Cryptococcus neoformans [9]", "value": "Active"},
      {"measurement": "Activity", "setting": "Cell membrane [10]", "value": "Active"},
      {"measurement": "Activity", "setting": "Cell membrane [11]", "value": "Active"},
      {"measurement": "Activity", "setting": "Cryptococcus neoformans [12]", "value": "Active"},
      {"measurement": "Activity", "setting": "Cell membrane [13]", "value": "Active"}
    ]},
    {"smiles": "COC(=O)[C@H](CCCNC(=N)N)NC(=O)[C@H](Cc1c[nH]c2ccccc12)NC(=O)[C@H](Cc1c[nH]cn1)NC(=O)OC(C)(C)C", "note": "(Boc-His-Trp-Arg-OMe)", "values": [
      {"measurement": "IC50", "setting": "Cryptococcus neoformans [2]", "value": "> 20", "unit": "µg/mL"},
      {"measurement": "Activity", "setting": "Candida albicans", "value": "inactive"},
      {"measurement": "Activity", "setting": "Aspergillus fumigatus", "value": "inactive"},
      {"measurement": "Activity", "setting": "Klebsiella pneumoniae", "value": "inactive"},
      {"measurement": "Activity", "setting": "Vero", "value": "> 10", "unit": "µg/mL"},
      {"measurement": "Activity", "setting": "[14]", "value": 108, "unit": "nm"},
      {"measurement": "Activity", "setting": "[15]", "value": 0.922},
      {"measurement": "Activity", "setting": "Cell membrane [11]", "value": "inactive"}
    ]},
    {"smiles": "CC(C)(C)OC(=O)N[C@@H](Cc1c[nH]c(-c2ccc(-c3ccccc3)cc2)n1)C(=O)N[C@@H](Cc1c[nH]c2ccccc12)C(=O)N[C@@H](CCCNC(=N)N)C(=O)NCc1ccccc1", "values": [
      {"measurement": "IC50", "setting": "Cryptococcus neoformans [2]", "value": 2.15, "unit": "µg/mL"},
      {"measurement": "MIC", "setting": "Cryptococcus neoformans [2]", "value": 2.5, "unit": "µg/mL"},
      {"measurement": "IC50", "setting": "Staphylococcus aureus", "value": 4.56, "unit": "µg/mL"},
      {"measurement": "MIC", "setting": "Staphylococcus aureus", "value": 10, "unit": "µg/mL"},
      {"measurement": "IC50", "setting": "Enterococcus", "value": 8.82, "unit": "µg/mL"},
      {"measurement": "MIC", "setting": "Enterococcus", "value": 10, "unit": "µg/mL"},
      {"measurement": "IC50", "setting": "Escherichia coli", "value": "> 20", "unit": "µg/mL"},
      {"measurement": "IC50", "setting": "Pseudomonas aeruginosa", "value": 19.8, "unit": "µg/mL"},
      {"measurement": "Activity", "setting": "Candida albicans", "value": "inactive"},
      {"measurement": "Activity", "setting": "Aspergillus fumigatus", "value": "inactive"},
      {"measurement": "Activity", "setting": "Klebsiella pneumoniae", "value": "inactive"},
      {"measurement": "Activity", "setting": "Vero", "value": "> 10", "unit": "µg/mL"}
    ]}
  ]
}
